# Screens from PubChem.
# The list is not random: actives were taken first. Their share in the collection is about 2.2%.
# PTEN del growth: PTEN-deleted cell growth suppression | 1.2% of 140,000 active | viability, % at 10 µM | HCT116 PTEN-null viability, CellTiter-Glo, 60 h; stronger effect = lower value | AID 827;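 active = viability at or below a set limit, 4 SD under the median of all tested compounds, cut at about 3.7% in these data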;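 also: PTEN knockout HCT116 line with beta catenin targeted HCT116 as companion control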
# Autophagy mod: autophagy modulation, high-content screen; MEF GFP-LC3 puncta imaging; test concentration mostly 10 µM; calls only at 10 µM (by protocol); 0.98% of 190,000 active; AID 463193;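 active = percentage of spot-positive cells more than 3 SD above its plate mean, without a fluorescence outlier flag or 80% toxicity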;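 also: spot-positive cell cutoff set from DMSO-treated cells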
# Dynein transport: blocks dynein driven cargo transport along microtubules | 0.47% of 220,000 active | 3617.4 mouse cells, GR-EGFP nuclear translocation imaging; test concentration mostly 20 µM; stimulated with dexamethasone, 1 µM; stronger effect = lower value | z-score, hits read low | AID 1381;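 active = plate z-score of nuclear minus cytoplasmic receptor signal below a set negative limit, without overly bright fluorescence or cell loss, cut at about -3.5 in these data, passing the limit was not always enough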;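 also: z-score of nuclear minus cytoplasmic ring GR-EGFP intensity difference per well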
#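 Buffer or medium: tet-free, stripped-serum medium; Also added: dexamethasone, 1.0 µM final; Technique: high-content fluorescence imaging after fixation; Times: 48 h induction, 1 h compound, 30 min dex at 37 °C; Read-out: per-cell GR-EGFP intensity, nucleus versus surrounding cytoplasmic ring, well-averaged.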
# HCT116 bCat-KO: beta-catenin-lacking colon tumor cell growth suppression; 1.5% of 140,000 active; viability, % at 10 µM; HCT116 beta-catenin knockout viability, CellTiter-Glo, 60 h; stronger effect = lower value; AID 818;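 active = viability at or under a set limit, the compound median less 4 SD, cut at about 6% in these data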;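 also: 0% = Hyamine 1622 control at 20 µM and 100% = untreated cell control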
# sdo1 growth: sdo1-depleted yeast growth rescue; S. cerevisiae sdo1-depleted JHY4D growth rescue, OD600 30 h; stronger effect = higher value; pdr5 snq2 efflux-pump mutant strain; z-score at 10 µM; 0.21% of 140,000 active; AID 817;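 active = z-score above 3 at both the 24 hr and the 30 hr optical density reads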;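 also: z-score against mean and SD of all compound wells on the same plate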
# Numbers without * were called inactive; i = inactive; x = no result given; + = active, no number.
SMILES,PTEN del growth,Autophagy mod,Dynein transport,HCT116 bCat-KO,sdo1 growth
Oc1ccc(/C=N/Nc2nccnc2Cl)c(O)c1,6.4,i,-0.0287,4.5*,0.22
O=C(CCCn1c(=O)[nH]c2cc(Cl)ccc2c1=O)NCCCN1CCCC1,99.5,i,0.503,96.3,1.38
CCN(CC)CCNc1nc2cc(OC)c(OC)cc2c2nc(-c3ccccc3)nn12,1.2*,i,1.19,1.7*,-0.05
COC(=O)c1cc(NC(=O)Nc2cccc(Cl)c2)ccc1Cl,3.4*,i,0.299,3.8*,-1.67
COc1ccc(N2CCN(CCCNC(=O)CN3CCN(Cc4ccccc4C)C3=O)CC2)cc1,62.0,+,0.0478,64.1,0.57
Cc1cccc(CN2CCN(C(=O)CCl)CC2)c1,38.8,i,-0.905,44.4,0.93
COC(=O)c1ccc(/C=C/C(=O)c2cccc(OC)c2)cc1,1.9*,i,-2.3,2.1*,-1.33
C[C@H]1CC[C@H]2C(=O)N3[C@H](c4cccc(N5CCCC5=O)c4)[C@@H](C)CC[C@H]3C(=O)N2[C@@H]1c1cccc(N2CCCC2=O)c1,93.4,i,0.0454,95.4,0.13
CC(=O)[C@@]1(O)CC[C@H]2[C@@H]3CCC4=CC(=O)CC[C@]4(C)[C@H]3CC[C@@]21C,82.7,i,-0.899,81.0,-1.95
CCN(CC)S(=O)(=O)c1ccc(N/N=C/c2ccc(O)cc2O)nc1,13.8,i,-1.84,12.0,1.21
Cc1ccc(NC(=O)CCSc2nnnn2-c2ccc3c(c2)OCO3)cc1C,105.4,i,-0.802,99.2,-0.98
C=CCN1C(=O)/C(=C\C=C2\N(C)c3ccccc3C2(C)C)SC1=S,68.2,+,-0.242,70.6,0.57
Cc1ccc(/C=N/NC(=O)CSc2nc3ccccc3c(=O)n2-c2ccccc2)s1,87.3,i,-0.226,89.7,-0.65
CSc1nnc(Cn2c(=O)sc3ccccc32)n1-c1ccccc1C,92.9,i,0.368,92.4,-1.15
C[C@H]1CC[C@H]2C(=O)N3[C@H](c4ccccc4Br)[C@@H](C)CC[C@H]3C(=O)N2[C@@H]1c1ccccc1Br,3.0*,+,-0.528,2.3*,-1.04
COc1ccc(NC(=O)/C(Cl)=C(/Cl)S(=O)Cc2ccccc2Cl)cn1 (centres undefined),x,i,-4.95*,x,x
O=C(c1ccc(F)cc1F)N1CCN(c2n[nH]c(=O)[nH]c2=O)CC1,x,i,-0.408,x,x
O=C(Nc1ccccc1-c1nc2ccccc2[nH]1)c1sc2ccccc2c1Cl,1.9*,i,-0.303,4.0*,1.53
COc1cc(C(=O)NCCCNc2ccc([N+](=O)[O-])cc2)cc(OC)c1OC,80.7,i,1.43,89.5,1.28
Cc1ccc(OCCCC(=O)Nc2nc3ccccc3[nH]2)cc1,x,i,2.01,x,x
COc1ccccc1-n1c(SCC(=O)Nc2cc(C)on2)nc2c(c1=O)SCC2,x,+,0.614,x,x
Cc1cc(Oc2nc3c(C)cccn3c(=O)c2/C=C(\C#N)S(=O)(=O)c2ccccc2)ccc1Cl,2.3*,i,-0.155,1.6*,-1.73
CS(=O)(=O)N1CCN(c2ccc([N+](=O)[O-])c(NCc3ccc(Cl)cc3)c2)CC1,5.9,i,-0.214,2.2*,-1.17
COc1ccc(-c2oc(NC(=O)CCl)c(C#N)c2-c2ccc(OC)cc2)cc1,5.9,i,0.0777,5.8*,-2.67
NCC(O)(c1ccc(Cl)cc1)c1ccc(Cl)cc1,x,+,0.16,x,x
SMILES,PTEN del growth,Autophagy mod,Dynein transport,HCT116 bCat-KO,sdo1 growth
CN(C)c1ccc(/C=N/N=C2/NC(=O)/C(=C/c3ccc([N+](=O)[O-])cc3)S2)cc1,51.6,i,-1.69,62.3,0.81
CC(C)(C)C(=O)NCCN1CCN(C(=O)C(C)(C)C)CC1,94.5,i,-1.05,96.3,1.67
CN1CCN(C(=S)NC(=O)c2ccc(C(C)(C)C)cc2)CC1,104.9,i,-0.447,98.1,-0.71
CCCc1nn(C)c(C(=O)Nc2cccc3ccccc23)c1Cl,76.4,+,0.305,77.5,-0.92
CCCn1c(SCC(=O)NCc2ccc(F)cc2)n[nH]c1=O,x,i,1.2,x,x
CN(c1ccccc1)S(=O)(=O)c1ccc(C(=O)OCC(=O)NCc2cccs2)cc1,x,x,-0.859,x,x
Cc1ccc(/C=C/C(=O)Nc2ccc(S(N)(=O)=O)cc2)o1,x,i,0.357,x,x
CCOc1cc(N2CCOCC2)c(OCC)cc1NC(=O)C(NC(=O)c1ccco1)C(C)C (centres undefined),97.8,i,2.23,103.8,1.04
Oc1ccc(N=Nc2cccc(C(F)(F)F)c2)cc1C=Nc1ccc(N2CCOCC2)cc1,4.4,i,2.87,4.1*,-0.79
CN1C/C(=C/c2cccnc2)C(=O)/C(=C/c2cccnc2)C1,2.1*,i,-5.94*,2.1*,-2.14
Cc1ccc2[nH]cc(C(=O)CCl)c2c1,2.3*,i,-3.02,2.8*,-1.53
Cc1ccc(C(=O)/C=C/c2ccc3c(c2)OCO3)o1,10.5,i,-1.92,7.3,-2.24
CCOc1cccc(C(=O)Nc2ccc(N(CC)CC)cc2)c1,38.5,i,-0.663,41.3,0.57
Cc1cc(NC(=O)CSc2nnc(-c3ccco3)o2)no1,104.0,i,1.85,99.0,-0.49
Cc1ccc(S(=O)(=O)N(C)CCCC(=O)NC(C)(C)C)cc1,x,i,-0.436,x,x
O=C(O)Cn1nc(C(F)(F)F)c2c1CCCC2,x,i,-0.145,x,x
CN1CCc2c(sc(NC(=O)c3cc4cc([N+](=O)[O-])ccc4s3)c2C(N)=O)C1,x,+,-0.225,x,x
Cc1ccc(C(=O)C(C(=O)/C=C/c2ccccc2)=C2SCCCS2)cc1,3.5*,i,-4.5*,2.9*,-1.44
COc1ccc(NC(=S)N2CCCN(Cc3cc(C)ccc3C)C2)cc1,x,i,-0.39,x,x
O=C(Oc1c(Cl)cc(Cl)c2cccnc12)c1ccco1,12.6,i,-0.416,3.5*,-1.86
CCOC(=O)c1sc(NC(=O)CSc2nnnn2-c2ccccc2)nc1C,101.4,i,-0.592,99.1,-1.04
CCN1CC=C2C(C1)C(c1ccc(Cl)s1)C(C#N)=C(N)C2(C#N)C#N (centres undefined),89.0,+,-4.57,81.7,0.69
COc1ccc(N(CCC#N)C(=O)/C(C#N)=C\c2cccs2)cc1,x,x,0.787,x,x
CCN(Cc1ccccc1)c1ccc(/C=N/N=C(N)N)cc1,1.7*,i,-2.87,1.4*,-1.98
N=c1c2c(-c3ccccc3)c(-c3ccccc3)n(Cc3ccco3)c2ncn1CCO,1.7*,i,0.691,1.4*,-0.79
SMILES,PTEN del growth,Autophagy mod,Dynein transport,HCT116 bCat-KO,sdo1 growth
Cc1c(CN2CCCC(C(=O)c3cccc(OC(C)C)c3)C2)c(=O)n(-c2ccccc2)n1C (centres undefined),x,+,1.27,x,x
O=c1/c(=C/c2ccc([N+](=O)[O-])cc2)sc2n1CCCN=2,14.9,i,-0.583,2.1*,0.86
COc1ccc2[nH]c(CN3CCC(CO)(CCOc4ccccc4)CC3)c(C)c2c1,x,+,-0.407,x,x
COc1ccc(C(=O)COC(=O)[C@H](C)Nc2ccc(C(F)(F)F)cc2[N+](=O)[O-])c(OC)c1,100.8,i,-0.0268,87.7,-0.51
CCn1cc([N+](=O)[O-])c(C(=O)N2N=C(c3ccccc3)CC2c2ccc([N+](=O)[O-])cc2)n1 (centres undefined),81.8,i,-0.0733,83.7,-0.08
Cc1n[nH]c(C)c1CCC(=O)N/N=C/c1cccc([N+](=O)[O-])c1,x,i,0.381,x,x
NC(=O)c1oc2ccccc2c1NC(=O)C1COc2ccccc2O1 (centres undefined),x,i,-0.0199,x,x
Cc1cc(N2CCCC2)ccc1/C=C1\NC(=S)N(C)C1=O,x,+,-3.34,x,x
